EBI2 antag: blocks human EBI2 receptor beta-arrestin signaling | inhibition, % at 5 µM | AID 651636 | 0.81% of 360,000 active | P32249 | EBI2 beta-arrestin recruitment, luminescence, 7a,25-OHC stimulated; in the data active = inhibition above about 38%;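 note: enzyme fragment complementation signal reports receptor beta-arrestin coupling in cells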
Myeloid diff 2: myeloid differentiation induction. ER-HoxA9 myeloid progenitors, lysozyme-GFP differentiation, flow cytometry. calls only at 10 µM. 1% of 360,000 active. AID 624256;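 active = normalized GFP-positive differentiation at or above the plate's own cutoff, the solvent-only control mean plus 3 SD; inconclusive = no clear call, values can overlap the other calls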;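 note: cells exposed to compound for four days before flow analysis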
Exocytosis inh: lytic granule exocytosis inhibition | TALL-104 LAMP-1 surface exposure, flow cytometry; cells stimulated with thapsigargin and PMA | inhibition, % at 10 µM | 0.66% of 360,000 active | AID 651702;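 active = inhibition above about 55%, limit read from the data; inconclusive = no clear call, values can overlap the other calls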
MC4R ag barr: activates human MC4R beta-arrestin recruitment; activation, % at 8.9 µM; P32245; AID 540308; 0.98% of 360,000 active; U2OS MC4R beta-arrestin complementation, luminescence; percent of melanotan II response, DMSO zero;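 active = activation above a per-plate cutoff, the mean activation of sample wells on that plate plus 3 SD, cut at about 8% in these data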
Target sequence (P32245 whole entry, looked up): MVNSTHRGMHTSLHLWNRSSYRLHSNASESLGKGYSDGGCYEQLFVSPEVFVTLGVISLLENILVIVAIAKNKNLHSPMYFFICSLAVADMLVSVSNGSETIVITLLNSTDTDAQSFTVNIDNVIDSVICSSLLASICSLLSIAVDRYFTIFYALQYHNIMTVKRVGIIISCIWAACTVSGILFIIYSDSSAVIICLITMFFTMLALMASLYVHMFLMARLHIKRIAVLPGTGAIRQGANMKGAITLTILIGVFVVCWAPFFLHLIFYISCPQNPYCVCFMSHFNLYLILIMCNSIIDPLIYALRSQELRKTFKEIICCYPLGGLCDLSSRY
MC4R antag cAMP: human MC4R antagonism in cAMP assay | inhibition, % at 6.5 µM | 0.48% of 360,000 active | P32245 | MC4R-expressing cells, MTII-stimulated cAMP, LANCE TR-FRET;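 active = inhibition above its plate's cutoff, the mean of tested wells on that plate plus 3 SD, cut at about 29% in these data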
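Material: U2OS-MC4R stable cell line | Reagent: Melanotan II challenge after compound preincubation | Doses: One concentration, 6.5 µM nominal | Incubation: 30-min compound preincubation, 1-h Melanotan II challenge, 1-h detection, room temperature | Signal: TR-FRET cAMP assay | Replicates: One well per compound, no replicates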
Each line names hits and unclear results; the compound was inactive in the other large screens. Sampled rows, rich in hits. Any-hit rate of the full collection: about 3.7%.

N#Cc1ccccc1NC(=O)CSc1nnc(-c2ccccc2)n1-c1ccccc1	none
O=C(CSc1nnc(C2CC2)n1CC1CCCO1)Nc1ccccc1Cl (stereo not drawn)	none
O=C1/C(=C\c2cccnc2)SC(=S)N1c1ccc(F)cc1	Myeloid diff 2 active
CN1CCCN(S(=O)(=O)c2ccccc2)c2nc3ccccc3nc21	Myeloid diff 2 active
CN1CCc2nc(SCC(=O)Nc3cccc(F)c3)c(C#N)c(-c3cccs3)c2C1	none
Cc1ccccc1OCC(=O)Nc1ccc2c(c1)Cc1ccccc1-2	MC4R ag barr 28
CC(C)Oc1cc(C(=O)NC2CCCCC2)c2ccccc2n1	none (no result: Myeloid diff 2)
O=C(O)CCNc1nc(C(F)(F)F)nc2ccccc12	Myeloid diff 2 active
O=C1c2ccccc2-c2onc3ccc(NCc4ccco4)c1c23	Exocytosis inh 56 (no result: Myeloid diff 2)
COc1ccc(OC)c(N/C(=N/C(=S)Nc2ccccc2)Nc2nc(C)cc(C)n2)c1	Myeloid diff 2 active
O=C1/C(=C\c2ccc(Br)o2)SC(=Nc2ccccc2)N1c1ccccc1	Myeloid diff 2 active
COc1ccc(NC(=O)CC(C)NCCCN2CCCC2=O)cc1 (stereo not drawn)	Myeloid diff 2 active
CCN1/C(=C2/OC(=S)N(C)C2=O)Sc2ccccc21	none
C/C(=C\c1ccc(N)cc1)c1nc2ccccc2[nH]1	none
C#CCN(C[C@@H]1[C@@H](OC(=O)NCc2ccccc2F)[C@@H](OC(=O)NCc2ccccc2F)Cn2c(=O)n(CCCCCC)c(=O)n21)S(=O)(=O)c1ccc(C)cc1	none
CCCCCCNC(=O)c1cn(CC)c2cc(N3CCN(C)CC3)c(F)cc2c1=O	EBI2 antag 45
COC(=O)c1sccc1NC(=S)N1CCC(C(N)=O)CC1	none
C=CCSc1nnc(N2C(=O)C(O)=C(C(=O)c3ccco3)C2c2ccccc2F)s1 (stereo not drawn)	Myeloid diff 2 active
O=C(Cc1ccccc1)Nc1ccc(SC(F)F)cc1	none
O=S1OCCN1c1ccccc1 (stereo not drawn)	none
N#CC(=Cc1cccs1)c1nc(-c2ccc(Cl)cc2)cs1	MC4R ag barr 9.2
CC(=O)C1=C(C)NC(SCC(=O)c2ccc(Cl)c(Cl)c2)=C(C#N)C1c1ccco1 (stereo not drawn)	Myeloid diff 2 active
Oc1ccc(CNc2ccc(F)cc2)c2cccnc12	Myeloid diff 2 active
Cc1ccc(S(=O)(=O)Nc2cccnc2)cc1	none
Cc1c(C(=O)N(C)C)sc2nc(-c3ccccn3)[nH]c(=O)c12	none
CCOC(=O)c1c(NC(C)=O)sc2c1CCC(C=NCCCN(CC)CC)=C2Sc1ccccc1	Myeloid diff 2 active
CCOC(=O)CNC(=O)CSc1nnc(C)c(=O)[nH]1	none
Cc1cccc(NC(=O)CN2C(=O)N/C(=C/c3ccc(C)s3)C2=O)c1	Myeloid diff 2 active
Cn1c(=O)c2ncn(CC(=O)Nc3ccc4c5c(cccc35)CC4)c2n(C)c1=O	Myeloid diff 2 active
COc1cc(OC)c(OC)cc1/C=C/C(=O)c1ccc(NS(=O)(=O)c2ccc(C)cc2)cc1	Myeloid diff 2 active
COc1ccc(C(O)CNc2ccc(C)cc2)cc1 (stereo not drawn)	EBI2 antag 66
CCOc1ccc(/C=N/NC(=O)Cc2csc(Nc3cccc(C(F)(F)F)c3)n2)c(OCC)c1	Exocytosis inh 68.2
C#CCOCCOCCOCCNc1nc(N2CCN(C(=O)C([C@@H](C)O)n3cc([C@@H](N)CCCCN)nn3)CC2)nc(N2CCN(C(=O)[C@H](CCC(=O)O)n3cc([C@@H](N)[C@H](C)CC)nn3)CC2)n1 (stereo partly drawn)	Myeloid diff 2 active
CCCCCCCN1C(Nc2ccccc2)=NC[C@@H]1CC(C)C	Myeloid diff 2 active
Cc1ccc(S(=O)(=O)N2CCCN(C)c3nc4ccccc4nc32)cc1	Myeloid diff 2 active
CC(=O)OCCCNc1cc(Sc2nc3ccccc3s2)c2nonc2c1[N+](=O)[O-]	EBI2 antag 63, Exocytosis inh 69 (no result: Myeloid diff 2)
CC(C)(c1ccccc1)c1ccc(OCC2CO2)cc1 (stereo not drawn)	Exocytosis inh 56
CC(C)(C)OC(=O)C[C@H]1C/C=C\C[C@@H](CC(=O)NCCO)C(=O)NCCOC1=O	none
Cc1ccc(-c2nc3cc(NC(=O)C(C)C)ccc3o2)cc1	Myeloid diff 2 active
CCOc1ccc(N=Nc2c(=O)[nH]n3c(=O)c4c([nH]c23)CCCC4)cc1	Myeloid diff 2 active
CCOC(=O)CCc1c(C)c2ccc(OCc3nn[nH]n3)cc2oc1=O	none
N#C/C(=C/c1ccc(N2CCCCCC2)o1)c1ccc(F)cc1	none
CCOC(=O)c1c(-c2ccc(C)o2)csc1NC(=O)CSc1nncs1	Exocytosis inh 90
CC(C)NC(=O)N(C)C[C@@H]1Oc2ccc(NC(=O)CCN3CCOCC3)cc2CC(=O)N([C@@H](C)CO)C[C@@H]1C	none
CCOc1cccc(C(=O)Nc2ccccc2C(=O)N2CCOCC2)c1	none
COc1ccc(N=C2SCC(=O)N2Cc2ccccc2)cc1	Myeloid diff 2 active
CN1CCN(c2ncnc3c2ncn3[C@H]2CN(Cc3cccnc3)C[C@@H](CO)O2)CC1	none
Clc1ccccc1CSc1nncn1NC/C=C/c1ccccc1	none
CN(C)c1ccc(CNC(=O)C2CCN(S(=O)(=O)c3ccc4c(c3)CCCC(=O)N4)CC2)cc1	Myeloid diff 2 active
CC1=CC(=O)C(C(C)C)=C/C1=N/OC(=O)c1cccc([N+](=O)[O-])c1	Myeloid diff 2 inconclusive
CCCc1nnc(NC(=O)c2cc3ccccc3o2)s1	Myeloid diff 2 active
CCOC(=O)C1(C)CCCN(C(=O)c2cc(C)oc2C)C1 (stereo not drawn)	none
O=C(NCc1ccc2c(c1)OCO2)c1c(-c2ccccc2)sc2ccccc12	MC4R ag barr 21
Cc1ccc(C(=O)N/C(=C\c2ccco2)C(=O)NCCN2CCOCC2)cc1C	MC4R ag barr 8.4
CCc1ccccc1NC(=O)CN1CCN(CC(=O)Nc2ccc(-c3ccccc3)cc2)CC1	none
COc1ccc(CNC(=O)c2cc3c(C)nc4ccccc4c3o2)c(OC)c1	MC4R ag barr 8.6
O=C(CCl)N(c1ccccc1)C1CCCCC1	Myeloid diff 2 inconclusive, MC4R ag barr 9.1
Cn1cccc1/C=N/NC(=O)Cc1ccccc1	none
O=S(=O)(c1ccc(Cl)cc1)N1CCN(Cc2ccc(O)c3ncccc23)CC1	Myeloid diff 2 inconclusive
CCc1cc(=O)oc2cc(C)cc(OCC(=O)NC3CCN(Cc4ccccc4)CC3)c12	none
COC(=O)c1ccc(NC(=O)CN(C)S(=O)(=O)c2ccc(OC)c(C)c2)cc1	MC4R ag barr 8.3
Cc1nc(-c2ccc(NC(=O)c3ccc(Br)o3)cc2)cs1	none
O/N=C(\Cn1ccnc1)c1ccccc1	none
O=C(c1ccc(-c2ccccc2)cc1)N1CCCC1	none
COc1ccc(-c2cc3nc(-c4ccccc4)cc(N4CCN(C(=O)c5ccccc5)CC4)n3n2)cc1	none

High-throughput results: PubChem BioAssay, several laboratories
